ChEMBL document CHEMBL5385958, “Psammaplin A and Its Analogs Attenuate Oxidative Stress in Neuronal Cells through Peroxisome Proliferator-Activated Receptor γ Activation” (J Nat Prod, 2024)
Calls of active or inactive are those of the source. No cut-off for these calls is given here.

Experiments:
[1] = molecular target: T1, Peroxisome proliferator-activated receptor gamma (Homo sapiens) (UniProt P37231); test: Activation of PPARgamma in H2O2 induced human SH-SY5Y cells assessed as increase in catalase mRNA expression level incubated for 6 hrs by qPCR analysis; format: cell-based; details: filed as activator
T1 sequence (whole entry): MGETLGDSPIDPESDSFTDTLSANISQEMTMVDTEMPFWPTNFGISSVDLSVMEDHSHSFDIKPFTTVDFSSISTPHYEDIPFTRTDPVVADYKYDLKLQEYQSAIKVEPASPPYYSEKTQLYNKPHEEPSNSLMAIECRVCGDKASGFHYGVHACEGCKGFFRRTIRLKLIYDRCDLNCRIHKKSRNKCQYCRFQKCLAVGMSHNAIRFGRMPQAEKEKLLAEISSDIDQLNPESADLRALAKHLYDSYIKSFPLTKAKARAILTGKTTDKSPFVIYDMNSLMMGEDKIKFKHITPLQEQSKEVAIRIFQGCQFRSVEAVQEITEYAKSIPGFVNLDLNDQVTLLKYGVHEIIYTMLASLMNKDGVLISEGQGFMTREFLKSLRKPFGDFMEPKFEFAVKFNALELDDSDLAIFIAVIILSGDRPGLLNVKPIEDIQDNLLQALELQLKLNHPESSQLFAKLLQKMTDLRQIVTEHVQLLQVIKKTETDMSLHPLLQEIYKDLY
Method in brief: (§1)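 qPCR on SH-SY5Y cells (1 × 10^6/well, attached 24 h) given test agent together with 150 μM H2O2 for 6 h. Total RNA extracted, reverse transcribed with oligo-dT, amplified with SYBR Green and gene-specific primers (CAT, SOD1, GPx1). RPLP0 used as internal normalizer; ΔΔCt relative to H2O2-control calibrator. Three independent replicates in triplicate; rosiglitazone 10 μM as positive control.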

[2] = molecular target: T1, Peroxisome proliferator-activated receptor gamma (Homo sapiens); test: Activation of PPARgamma in human SH-SY5Y cells assessed as increase in PPARgamma nucleus translocation at 0.001 uM incubated for 6 hrs by Western blot analysis; format: cell-based; details: filed as activator
Method in brief: (§2)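 Western blot on SH-SY5Y cells (1 × 10^6/well) treated 6 h, with or without 150 μM H2O2. Hypotonic lysis gave cytosolic fraction; nuclear extraction buffer gave nuclear fraction. 10 μg nuclear or 15 μg cytosolic protein per lane, anti-PPARγ 1:1000. Bands normalized to lamin B1 (nuclear) or actin (cytosolic); translocation expressed as nuclear/cytosolic ratio. Three replicates in duplicate.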

[3] = test system: SH-SY5Y; test: Antioxidant activity in human SH-SY5Y cells assessed as protection against H2O2 induced loss of cell viability at 0.001 to 0.1 uM incubated for 6 hrs in presence of H2O2 by MTT assay; format: functional, cell-based; details: dose 0.001-0.1 µM
Method in brief: (§3)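 Neuroprotection by MTT: SH-SY5Y cells (5 × 10^4/well) cotreated 6 h with agent plus 150 μM H2O2; vitamin E 25 μM as positive control. Cells washed with Locke's buffer, given 500 μg/mL MTT for 1 h at 37 °C, solubilized with 5% SDS, absorbance read at 595 nm. Saponin 1 mg/mL death control subtracted. Triplicate, three independent times.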

[4] = test system: SH-SY5Y; test: Antioxidant activity in human SH-SY5Y cells assessed as recovery of H2O2 decreased GSH level at 1 uM incubated for 30 min by fluorescence based microplate reader assay relative to control (reference value: 83 +/- 2%); format: functional; parameters: scale not given: the % may be the effect or the level left; details: 0.5 h
[5] = test system: SH-SY5Y; test: Inhibition of H2O2 induced ROS release in human SH-SY5Y cells at 1 uM incubated for 6 hrs by carboxy-H2DCFDA staining based assay; format: functional; parameters: scale not given: the % may be the effect or the level left
Method in brief: (§4)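 ROS measurement: SH-SY5Y cells exposed to agent and 150 μM H2O2 for 6 h, washed with serum-free medium and loaded with 20 μM carboxy-H2DCFDA for 1 h at 37 °C, then PBS for 30 min. Fluorescence read by plate reader. Vitamin E 25 μM as positive control. Triplicate, three independent times; percentage of untreated control.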

[6] = test system: SH-SY5Y; test: Inhibition of mPTP opening in human SH-SY5Y cells assessed as decrease in cyclophilin D protein expression at 0.001 uM incubated for 6 hrs by Western blot analysis; format: cell-based
Method in brief: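 15 μg cytosolic protein run on 4–20% SDS-PAGE, probed with anti-cyclophilin antibody 1:1000, bands normalized to actin. Three replicates in duplicate; percentage of untreated or H2O2 control.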

[7] = molecular target: T1, Peroxisome proliferator-activated receptor gamma (Homo sapiens); test: Activation of PPARgamma in H2O2 induced human SH-SY5Y cells assessed as increase in glutathione peroxidase 1 mRNA expression incubated for 6 hrs by qPCR analysis; format: cell-based; details: filed as activator; method in brief: as §1
[8] = molecular target: T1, Peroxisome proliferator-activated receptor gamma (Homo sapiens); test: Activation of PPARgamma in human SH-SY5Y cells at 1 uM incubated for 6 hrs relative to control; format: cell-based; details: filed as activator
Method in brief: (§5)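 Nuclear extracts from SH-SY5Y cells (1 × 10^6/well) treated 6 h with 0.001–1 μM agent; rosiglitazone 10 μM as positive control. PPARγ DNA-binding activity measured by ELISA-type transcription factor kit. Absorbance corrected by Bradford protein content and expressed as percentage of control cells. Three independent experiments.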

[9] = test system: SH-SY5Y; test: Cytotoxicity against human SH-SY5Y cells assessed as reduction in cell viability at 0.001 to 1 uM incubated for 24 hrs by MTT assay; format: toxicity, cell-based; details: dose 0.001-1 µM
Method in brief: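 MTT viability of SH-SY5Y cells (5 × 10^4/well) after 24 h exposure to 0.001, 0.01, 0.1 and 1 μM. 500 μg/mL MTT for 1 h at 37 °C after Locke's buffer wash; SDS solubilization; absorbance at 595 nm with 1 mg/mL saponin blank subtracted. DMSO vehicle below 0.5%. Triplicate, three independent times.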

[10] = molecular target: T1, Peroxisome proliferator-activated receptor gamma (Homo sapiens); test: Activation of PPARgamma in human SH-SY5Y cells assessed as increase in glutathione peroxidase 1 mRNA expression incubated for 6 hrs by qPCR analysis; format: cell-based; details: filed as activator
Method in brief: (§6)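 SH-SY5Y cells (1 × 10^6/well, 24 h attachment) exposed to test agent alone for 6 h. RNA extracted, cDNA made with oligo-dT primers, SYBR Green qPCR for CAT, GPx1, Nrf2 or SOD1. Expression normalized to RPLP0 and calculated by ΔΔCt against untreated control calibrator. Three independent replicates performed in triplicate; rosiglitazone 10 μM as positive control.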

[11] = molecular target: T1, Peroxisome proliferator-activated receptor gamma (Homo sapiens); test: Activation of PPARgamma in H2O2 induced human SH-SY5Y cells assessed as increase in PPARgamma nucleus translocation incubated for 6 hrs by Western blot analysis; format: cell-based; details: filed as activator; method in brief: as §2
[12] = test system: SH-SY5Y; test: Antioxidant activity in human SH-SY5Y cells assessed as reversal of H2O2 induced mitochondrial membrane depolarization at 0.001 to 0.1 uM incubated for 6 hrs by TMRM staining based microplate reader analysis; format: functional, cell-based; details: dose 0.001-0.1 µM
Method in brief: (§7)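 SH-SY5Y cells (5 × 10^4/well) cotreated with agent and 150 μM H2O2 for 6 h, then loaded with 1 μM TMRM for 30 min at 37 °C. Cells lysed with 50% H2O/DMSO; fluorescence read at 535/590 nm. Vitamin E 25 μM as positive control. Data expressed as percentage of untreated control cells. Triplicate, three independent times.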

[13] = molecular target: T1, Peroxisome proliferator-activated receptor gamma (Homo sapiens); test: Activation of PPARgamma in human SH-SY5Y cells assessed as increase in Nrf2 mRNA expression level at 0.001 uM incubated for 6 hrs by qPCR analysis; format: cell-based; details: filed as activator; method in brief: as §6
[14] = test system: SH-SY5Y; test: Inhibition of mPTP opening in human SH-SY5Y cells assessed as increase in calcein fluorescence signal by flow cytometry analysis relative to control; format: cell-based; details: dose or concentration not given here
Method in brief: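 mPTP assay: detached SH-SY5Y cells in PBS with 0.6 mM CaCl2 loaded with calcein-AM for 15 min at 37 °C. 0.4 mM CoCl2 plus 0.001 μM agent added for 15 min, then 1 mM TBHP for 3 min.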

[15] = molecular target: T1, Peroxisome proliferator-activated receptor gamma (Homo sapiens); test: Activation of PPARgamma in human SH-SY5Y cells assessed as transcription activity at 0.001 to 0.1 uM incubated for 6 hrs; format: cell-based; details: filed as activator, dose 0.001-0.1 µM; method in brief: as §5
[16] = molecular target: T1, Peroxisome proliferator-activated receptor gamma (Homo sapiens); test: Activation of PPARgamma in human SH-SY5Y cells assessed as increase in superoxide dismutase 1 mRNA expression at 0.001 uM incubated for 6 hrs by qPCR analysis; format: cell-based; details: filed as activator; method in brief: as §6
[17] = test system: SH-SY5Y; test: Inhibition of H2O2 induced ROS release in human SH-SY5Y cells at 0.001 to 1 uM incubated for 6 hrs by carboxy-H2DCFDA staining based assay; format: functional; parameters: scale not given: the % may be the effect or the level left; details: dose 0.001-1 µM; method in brief: as §4
[18] = test system: SH-SY5Y; test: Antioxidant activity in human SH-SY5Y cells assessed as recovery of H2O2 decreased GSH level at 0.001 to 1 uM incubated for 30 min by fluorescence based microplate reader assay; format: functional, cell-based; details: dose 0.001-1 µM
[19] = test system: SH-SY5Y; test: Antioxidant activity in human SHSY-5Y cells assessed as protection against H2O2 induced loss of cell viability at 0.01 uM incubated for 6 hrs in presence of H2O2 by MTT assay (reference value: 76 +/- 4%); format: functional; method in brief: as §3
[20] = test system: SH-SY5Y; test: Inhibition of H2O2 induced ROS release in human SH-SY5Y cells at 0.001 uM incubated for 6 hrs by carboxy-H2DCFDA staining based assay; format: functional; parameters: scale not given: the % may be the effect or the level left; method in brief: as §4
[21] = test system: SH-SY5Y; test: Antioxidant activity in human SH-SY5Y cells assessed as reversal of H2O2 induced mitochondrial membrane depolarization at 0.001 uM incubated for 6 hrs by TMRM staining based microplate reader analysis (reference value: 76 +/- 2%); format: functional; method in brief: as §7
[22] = test system: SH-SY5Y; test: Antioxidant activity in human SH-SY5Y cells assessed as protection against H2O2 induced loss of cell viability at 0.001 uM incubated for 6 hrs in presence of H2O2 by MTT assay (reference value: 76 +/- 4%); format: functional; method in brief: as §3
[23] = test system: SH-SY5Y; test: Inhibition of H2O2 induced ROS release in human SH-SY5Y cells at 25 uM incubated for 6 hrs by carboxy-H2DCFDA staining based assay; format: functional, cell-based; parameters: scale not given: the % may be the effect or the level left; method in brief: as §4
[24] = test system: SH-SY5Y; test: Antioxidant activity in human SH-SY5Y cells assessed as protection against H2O2 induced loss of cell viability at 25 uM incubated for 6 hrs in presence of H2O2 by MTT assay; format: functional, cell-based; method in brief: as §3

## O=C(NCCSSCCNC(=O)/C(Cc1cc(O)c(O)c(Br)c1)=N\O)/C(Cc1ccc(O)c(Br)c1)=N\O
[1]
  Activity: Active
[2]
  Activity: 151%
[3]
  Activity: Active
[4]
  Activity: 117%
[5]
  Activity: 99%
[6]
  inhibition: inactive
[7]
  Activity: Active
[8]
  Activity: 130%
[9]
  Activity: Non-Toxic
[10]
  Activity: Active
[11]
  Activity: 177%
[12]
  Activity: Active
[13]
  Activity: Active

## CC(C)(C)OO
[14]
  inhibition: 54%

## CN(CCOc1ccc(CC2SC(=O)NC2=O)cc1)c1ccccn1 (centres undefined)
[11]
  Activity: 139%

## O=C(NCCSSCCNC(=O)/C(Cc1cc(Br)c(O)c(-c2cc(C/C(=N\O)C(=O)NCCSSCCNC(=O)/C(Cc3ccc(O)c(Br)c3)=N/O)cc(Br)c2O)c1)=N/O)/C(Cc1ccc(O)c(Br)c1)=N/O [BISAPRASIN]
[15]
  Activity: Active
[1]
  Activity: Active
[14]
  inhibition: 92%
[2]
  Activity: 180%
[3]
  Activity: Active
[6]
  inhibition: inactive
[16]
  Activity: Active
[7]
  Activity: Active
[9]
  Activity: Non-Toxic
[10]
  Activity: Active
[17]
  Activity: 87%
[18]
  Activity: Active
[12]
  Activity: Active
[13]
  Activity: Active

## O=C(NCCSSCCNC(=O)/C(Cc1ccc(O)c(Br)c1)=N/O)/C(Cc1ccc(O)c(Br)c1)=N/O [PSAMMAPLIN A]
[2]
  Activity: 136%
[4]
  Activity: 120%
[5]
  Activity: 96%
[6]
  inhibition: inactive
[19]
  Activity: 96%
[20]
  Activity: 101%
[21]
  Activity: 100%
[7]
  Activity: Active
[9]
  Activity: Non-Toxic
[10]
  Activity: Active
[11]
  Activity: 150%
[13]
  Activity: Active
[22]
  Activity: 100%

## VITAMIN E
[23]
  Activity: 101%
[24]
  Activity: 106%
